The record followed here is ChEMBL document CHEMBL1128270 (J Med Chem, 1995).

As a reminder, the IC50 is the concentration needed to halve the response being measured. A lower IC50 goes with greater potency in that assay.

Test [1] addresses T1, 5-hydroxytryptamine receptor 1A (Rattus norvegicus, UniProt P19327).
T1 sequence (P19327 whole entry): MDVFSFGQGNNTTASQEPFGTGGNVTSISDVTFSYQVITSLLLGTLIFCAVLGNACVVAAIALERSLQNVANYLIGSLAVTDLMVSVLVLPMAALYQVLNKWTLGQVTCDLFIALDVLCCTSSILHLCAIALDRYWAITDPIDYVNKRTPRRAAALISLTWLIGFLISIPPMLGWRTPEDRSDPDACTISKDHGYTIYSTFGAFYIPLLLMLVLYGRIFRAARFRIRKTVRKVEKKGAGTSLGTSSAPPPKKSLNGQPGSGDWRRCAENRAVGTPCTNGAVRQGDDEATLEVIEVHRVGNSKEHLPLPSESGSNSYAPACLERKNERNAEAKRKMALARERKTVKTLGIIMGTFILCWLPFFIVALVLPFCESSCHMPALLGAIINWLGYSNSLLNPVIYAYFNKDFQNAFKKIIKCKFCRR
The test can be described thus: In vitro binding affinity measured on serotonin 5-hydroxytryptamine 1A receptor using [3H]8-OH-DPAT as radioligand.

Test [2] has as its target T2, Adrenergic receptor alpha-1 (Rattus norvegicus, UniProt P15823+P23944+P43140).
T2 sequence (P15823 whole entry): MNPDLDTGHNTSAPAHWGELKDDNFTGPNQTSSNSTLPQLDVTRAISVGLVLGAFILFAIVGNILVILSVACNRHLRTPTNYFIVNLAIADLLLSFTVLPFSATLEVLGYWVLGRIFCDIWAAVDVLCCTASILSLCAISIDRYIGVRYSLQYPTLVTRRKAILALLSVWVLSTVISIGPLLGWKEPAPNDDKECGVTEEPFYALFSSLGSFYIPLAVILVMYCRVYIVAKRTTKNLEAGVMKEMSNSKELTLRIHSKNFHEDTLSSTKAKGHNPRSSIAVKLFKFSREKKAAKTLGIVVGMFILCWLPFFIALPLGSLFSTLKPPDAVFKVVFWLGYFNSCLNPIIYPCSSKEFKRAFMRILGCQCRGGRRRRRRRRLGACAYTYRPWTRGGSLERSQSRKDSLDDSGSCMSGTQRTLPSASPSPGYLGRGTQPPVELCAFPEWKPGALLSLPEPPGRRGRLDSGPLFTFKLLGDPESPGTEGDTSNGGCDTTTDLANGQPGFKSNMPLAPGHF
T2 sequence (P23944 whole entry): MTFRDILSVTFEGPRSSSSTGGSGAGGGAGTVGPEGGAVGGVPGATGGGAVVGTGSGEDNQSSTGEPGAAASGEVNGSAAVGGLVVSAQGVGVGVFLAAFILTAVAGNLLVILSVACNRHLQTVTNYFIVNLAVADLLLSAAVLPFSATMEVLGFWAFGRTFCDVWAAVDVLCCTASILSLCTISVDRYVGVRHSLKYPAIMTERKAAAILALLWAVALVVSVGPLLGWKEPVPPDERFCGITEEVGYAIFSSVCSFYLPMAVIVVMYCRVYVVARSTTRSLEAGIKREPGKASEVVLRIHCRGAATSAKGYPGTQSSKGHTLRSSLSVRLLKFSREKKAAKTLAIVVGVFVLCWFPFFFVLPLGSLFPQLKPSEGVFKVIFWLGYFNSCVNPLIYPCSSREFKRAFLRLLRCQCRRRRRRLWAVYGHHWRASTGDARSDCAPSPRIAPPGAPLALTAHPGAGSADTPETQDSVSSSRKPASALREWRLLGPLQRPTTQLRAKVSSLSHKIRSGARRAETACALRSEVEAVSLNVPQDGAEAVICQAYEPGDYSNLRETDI
T2 sequence (P43140 whole entry): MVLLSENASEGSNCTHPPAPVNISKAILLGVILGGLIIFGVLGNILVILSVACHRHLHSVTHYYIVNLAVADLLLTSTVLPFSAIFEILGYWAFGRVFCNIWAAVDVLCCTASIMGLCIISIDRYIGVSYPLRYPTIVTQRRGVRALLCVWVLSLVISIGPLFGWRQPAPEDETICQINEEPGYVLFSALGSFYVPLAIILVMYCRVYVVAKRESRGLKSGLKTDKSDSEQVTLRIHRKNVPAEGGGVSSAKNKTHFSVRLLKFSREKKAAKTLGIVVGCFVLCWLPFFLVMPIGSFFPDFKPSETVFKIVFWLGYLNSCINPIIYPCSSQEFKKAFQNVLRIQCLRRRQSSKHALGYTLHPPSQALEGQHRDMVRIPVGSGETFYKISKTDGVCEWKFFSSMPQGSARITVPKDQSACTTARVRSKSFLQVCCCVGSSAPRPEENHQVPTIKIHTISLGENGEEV
As to the kind of experiment: In vitro binding affinity measured on alpha-1 adrenergic receptor using [3H]prazosin as radioligand. Type of test: protein assay.

The target of the next test is D(2) dopamine receptor (Rattus norvegicus, UniProt P61169). The test can be described thus: In vitro binding affinity measured on dopamine receptor D2 using [3H]spiroperidol as radioligand. An outline of the steps:
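IC50 came from 7–9 drug concentrations in triplicate, over 2–4 independent experiments, analysed with EBDA. Specific binding exceeded 75% of total.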

Test [3] can be described thus: Selectivity ratio of IC50 value against D-2 receptor to that of 5-HT1A receptor. An outline of the steps: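 Ratio of the D-2 IC50 to the 5-HT1A IC50. […] Each IC50 came from 7–9 concentrations in triplicate over 2–4 experiments (EBDA).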
In test [4] the target is Serotonin 1a (5-HT1a) receptor/Adrenergic receptor alpha-1 (Rattus norvegicus) (UniProt P15823+P23944+P43140+P19327). As to the kind of experiment: Selectivity ratio of IC50 value against alpha-1 receptor to that of 5-HT1A receptor. Type of test: protein assay. In short, it runs like this: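 Ratio of the α1 IC50 to the 5-HT1A IC50 ([3H]-8-OH-DPAT, rat cortex). For α1, male Sprague-Dawley rat cortex membranes were prepared in 50 mM Tris-HCl pH 7.7 with 10 μM pargyline and 0.1% ascorbate.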

The target in test [5] is Serotonin 2 (5-HT2) receptor (Rattus norvegicus, UniProt P30994+P08909+P14842). As to the kind of experiment: In vitro binding affinity measured on serotonin 5-hydroxytryptamine 2 receptor using [3H]ketanserin as radioligand. Type of test: protein assay.
A further test is filed under the species Cavia porcellus. As to the kind of experiment: Selectivity as the ratio of IC50 value against sigma receptor to that of 5-HT1A receptor. In short, it runs like this: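 Ratio of the σ IC50 to the 5-HT1A IC50. For σ, a P2 membrane fraction was prepared from whole male guinea pig brain without cerebellum in 50 mM Tris-HCl pH 7.4. [3H]DTG was 0.90 nM final, incubated 90 min at 25 °C, then filtered and counted. IC50 values came from 7–9 concentrations in triplicate (EBDA).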

Sequence of D(2) dopamine receptor (P61169 whole entry): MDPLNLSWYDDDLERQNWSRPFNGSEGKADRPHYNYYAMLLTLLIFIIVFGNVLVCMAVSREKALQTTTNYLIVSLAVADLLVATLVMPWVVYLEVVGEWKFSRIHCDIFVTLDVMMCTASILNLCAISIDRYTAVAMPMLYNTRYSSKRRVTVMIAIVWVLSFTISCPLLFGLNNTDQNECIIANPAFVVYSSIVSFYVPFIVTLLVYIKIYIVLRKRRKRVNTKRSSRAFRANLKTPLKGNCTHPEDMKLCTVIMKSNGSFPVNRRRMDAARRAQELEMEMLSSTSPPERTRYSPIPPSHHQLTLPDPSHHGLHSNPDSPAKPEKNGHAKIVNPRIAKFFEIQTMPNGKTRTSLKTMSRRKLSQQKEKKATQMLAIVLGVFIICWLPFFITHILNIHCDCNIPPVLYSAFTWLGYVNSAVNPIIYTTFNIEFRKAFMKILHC

Consider `COc1ccccc1N1CCN(CCCCC2=CCCc3c(OC)cccc32)CC1`, for which the half-inhibitory concentration (IC50) in test [1] was 13 nM; in test [2], 96.2 nM; at D(2) dopamine receptor, 5920 nM. The results for the Selectivity in test [3] and in test [4] were 455 and 7.4, respectively.

As to `COc1ccc2c(c1)C(CCCN1CCN(c3ccccc3)CC1)=CCC2`, the IC50 is 147 nM in test [1], 119 nM in test [5], 157 nM in test [2] and 777 nM on D(2) dopamine receptor.

For the compound `COc1ccc2c(c1)C(CCCN1CCN(c3cccc(C(F)(F)F)c3)CC1)CCC2` (stereo not drawn), the IC50 in test [1] is 88.4 nM; in test [5], 391 nM; in test [2], 2930 nM; at D(2) dopamine receptor, 1330 nM. Besides, the Selectivity in the test filed under Cavia porcellus came out at 0.99; in test [3], 15; in test [4], 33.

As to `COc1cccc2c1CCCC2CCCN1CCN(c2ccccn2)CC1` (stereo not drawn), the IC50 in test [1] came to 0.58 nM; in test [5] it was 331 nM; in test [2] it was 31.4 nM; at D(2) dopamine receptor, 177 nM.

Turning to `COc1cccc2c1CCC=C2CCCN1CCN(c2ccccn2)CC1`, the IC50 in test [1] turned out to be 1.4 nM; in test [5], 205 nM; in test [2] it was 123 nM; on D(2) dopamine receptor it was 119 nM.

As to `COc1ccc2c(c1)C(CCCCN1CCN(c3ccccc3OC)CC1)CCC2` (stereo not drawn), the IC50 in test [1] is 8.83 nM; in test [5], 329 nM; in test [2], 78.5 nM; at D(2) dopamine receptor it was 50.9 nM.

For the compound `COc1ccc2c(c1)C(CCCN1CCN(c3ccccc3)CC1)CCC2` (stereo not drawn), the values for the IC50 (in test [1]; in test [2]; at D(2) dopamine receptor) were 9.24 nM, 184 nM and 28 nM, respectively. Further, the Selectivity in test [3] came out at 3; in test [4], 20.

Take `COc1ccc2c(c1)C(SCCN1CCN(c3ccccc3OC)CC1)CCC2` (stereo not drawn): the IC50 came to 5.94 nM in test [1], 111 nM in test [5], 116 nM in test [2] and 50.2 nM at D(2) dopamine receptor. The figures for the Selectivity (in the test filed under Cavia porcellus; in test [3]; in test [4]) were 20, 8.5 and 20, respectively.

`COc1ccc2c(c1)C(CCCCN1CCN(c3ccccc3OC)CC1)=CCC2`: the IC50 in test [1] was 1.53 nM; in test [5], 209 nM; in test [2], 15.3 nM; on D(2) dopamine receptor it was 10.6 nM.

Consider `COc1ccccc1N1CCN(CCCC2=CCCc3c(OC)cccc32)CC1`, for which the concentration for half-maximal inhibition (IC50) is 8.8 nM in test [1], 770 nM in test [5], 32.3 nM in test [2] and 17.4 nM at D(2) dopamine receptor. Moreover, the figures for the Selectivity (in the test filed under Cavia porcellus; in test [3]; in test [4]) were 3.8, 2 and 3.7, respectively.

Turning to `COc1ccccc1N1CCN(CCCC2CCCc3ccsc32)CC1` (stereo not drawn), the IC50 in test [1] was 1.13 nM; in test [5], 147 nM; in test [2] it was 1.26 nM; on D(2) dopamine receptor, 24.1 nM.

Turning to `COc1ccc2c(c1)C(CCCN1CCN(c3ccccc3OC)CC1)=CCC2`, the IC50 in test [1] worked out at 2 nM; in test [5], 391 nM; in test [2], 24.5 nM; at D(2) dopamine receptor it was 90.6 nM. Moreover, the Selectivity turned out to be 114 in the test listed under Cavia porcellus, 45 in test [3] and 12 in test [4].

For `COc1ccccc1N1CCN(CCCCC2CCCc3c(OC)cccc32)CC1` (stereo not drawn), the results for the 50% inhibitory concentration (IC50) (in test [1]; in test [2]; on D(2) dopamine receptor) were 1.73 nM, 78.3 nM and 15.4 nM, respectively. The Selectivity was 8.9 in test [3] and 45 in test [4].

Take `COc1cccc2c1CCCC2CCCN1CCN(c2ccccc2)CC1` (stereo not drawn): the IC50 in test [1] was 0.36 nM; in test [5] it was 170 nM; in test [2], 78.8 nM; on D(2) dopamine receptor it was 96.7 nM.

With `COc1ccccc1N1CCN(CCSC2CCCc3c(OC)cccc32)CC1` (stereo not drawn), the IC50 in test [1] was determined as 1.08 nM; in test [2], 120 nM; at D(2) dopamine receptor, 7.83 nM. Further, the values for the Selectivity in test [3] and in test [4] were 7.3 and 111, respectively.

Consider `COc1ccc2c(c1)C(CCCN1CCN(c3cccc(C(F)(F)F)c3)CC1)=CCC2`, for which the 50% inhibitory concentration (IC50) in test [1] worked out at 138 nM; in test [5], 1170 nM; in test [2], 3070 nM; at D(2) dopamine receptor it was 1290 nM. The figures for the Selectivity in test [3] and in test [4] were 9.4 and 22, respectively.

As to `COc1cccc2c1CCCC2CCCN1CCN(c2cccc(C(F)(F)F)c2)CC1` (stereo not drawn), the figures for the 50% inhibitory concentration (IC50) (in test [1]; in test [2]; at D(2) dopamine receptor) were 146 nM, 7170 nM and 472 nM, respectively. In addition, the figures for the Selectivity in test [3] and in test [4] were 3.2 and 49, respectively.

In the case of `COc1cccc2c1CCC=C2CCCN1CCN(c2cccc(C(F)(F)F)c2)CC1`, the half-inhibitory concentration (IC50) came to 55.9 nM in test [1], 2370 nM in test [5], 278 nM in test [2] and 644 nM on D(2) dopamine receptor. Further, the results for the Selectivity in test [3] and in test [4] were 12 and 5, respectively.

On to `COc1ccccc1N1CCN(CCCC2CCCc3c(OC)cccc32)CC1` (stereo not drawn), for which the half-maximal inhibitory concentration (IC50) in test [1] came out at 0.32 nM; in test [5], 358 nM; in test [2] it was 1.94 nM.

Turning to `COc1ccccc1N1CCN(CCCC2CCCc3ccccc32)CC1` (stereo not drawn), the IC50 in test [1] was 0.39 nM; in test [5] it was 155 nM; in test [2], 0.14 nM; at D(2) dopamine receptor, 24.7 nM. In addition, the results for the Selectivity in test [3] and in test [4] were 63 and 0.36, respectively.

For the compound `COc1cccc2c1CCC=C2CCCN1CCN(c2ccccc2)CC1`, the IC50 in test [5] is 204 nM; in test [2], 49 nM; on D(2) dopamine receptor it was 303 nM.

As for `COc1ccc2c(c1)C(CCCN1CCN(c3ccccc3OC)CC1)CCC2` (stereo not drawn), the IC50 came to 1.5 nM in test [1], 220 nM in test [5], 43.2 nM in test [2] and 51.5 nM at D(2) dopamine receptor.

Consider `COc1cccc2c1CCC/C2=C\CCN1CCN(c2ccccn2)CC1`, for which the half-maximal inhibitory concentration (IC50) in test [1] came out at 0.35 nM; in test [5], 417 nM; in test [2], 72.2 nM; on D(2) dopamine receptor it was 150 nM.
